According to ChEMBL document CHEMBL1821564, “3-Acetyl-2,5-diaryl-2,3-dihydro-1,3,4-oxadiazoles: a new scaffold for the selective inhibition of monoamine oxidase B” (J Med Chem, 2011):

Experiments:
[1] = molecular target: T1, Amine oxidase [flavin-containing] A (Homo sapiens, UniProt P21397); assay: Inhibition of human recombinant MAO-A activity expressed in BTI-TN-5B1-4 insect cells at 100 uM using p-tyramine substrate by Amplex Red MAO assay; details: bti-tn-5b1-4, 100 µM
T1 sequence (P21397 whole entry): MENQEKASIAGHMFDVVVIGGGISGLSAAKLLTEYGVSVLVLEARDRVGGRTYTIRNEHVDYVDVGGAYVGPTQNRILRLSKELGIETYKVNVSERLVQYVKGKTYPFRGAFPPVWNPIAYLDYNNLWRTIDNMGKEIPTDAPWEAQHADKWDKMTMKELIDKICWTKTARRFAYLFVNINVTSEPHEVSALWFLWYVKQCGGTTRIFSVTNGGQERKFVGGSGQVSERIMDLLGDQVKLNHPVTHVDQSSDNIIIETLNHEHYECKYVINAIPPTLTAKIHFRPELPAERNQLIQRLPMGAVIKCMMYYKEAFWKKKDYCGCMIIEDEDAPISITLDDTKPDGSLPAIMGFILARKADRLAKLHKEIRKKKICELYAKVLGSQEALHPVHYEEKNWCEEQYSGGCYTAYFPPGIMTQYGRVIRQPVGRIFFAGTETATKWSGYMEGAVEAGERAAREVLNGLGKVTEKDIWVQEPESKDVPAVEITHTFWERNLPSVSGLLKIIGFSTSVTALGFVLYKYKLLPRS
Procedure, shortened: (§1)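 Microsomal hMAO-A or hMAO-B from baculovirus-infected BTI-TN-5B1-4 insect cells, with p-tyramine substrate. H2O2 production was read with the Amplex Red reagent. Highest concentration tested was 100 μM, limited by precipitation. Compounds were checked for no direct reaction with Amplex Red. IC50 is the mean ± SEM of five experiments.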

[2] = molecular target: T2, Amine oxidase [flavin-containing] B (Homo sapiens, UniProt P27338); assay: Inhibition of human recombinant MAO-B expressed in BTI-TN-5B1-4 insect cells using p-tyramine substrate by Amplex Red MAO assay; procedure, shortened: as §1
T2 sequence (P27338 whole entry): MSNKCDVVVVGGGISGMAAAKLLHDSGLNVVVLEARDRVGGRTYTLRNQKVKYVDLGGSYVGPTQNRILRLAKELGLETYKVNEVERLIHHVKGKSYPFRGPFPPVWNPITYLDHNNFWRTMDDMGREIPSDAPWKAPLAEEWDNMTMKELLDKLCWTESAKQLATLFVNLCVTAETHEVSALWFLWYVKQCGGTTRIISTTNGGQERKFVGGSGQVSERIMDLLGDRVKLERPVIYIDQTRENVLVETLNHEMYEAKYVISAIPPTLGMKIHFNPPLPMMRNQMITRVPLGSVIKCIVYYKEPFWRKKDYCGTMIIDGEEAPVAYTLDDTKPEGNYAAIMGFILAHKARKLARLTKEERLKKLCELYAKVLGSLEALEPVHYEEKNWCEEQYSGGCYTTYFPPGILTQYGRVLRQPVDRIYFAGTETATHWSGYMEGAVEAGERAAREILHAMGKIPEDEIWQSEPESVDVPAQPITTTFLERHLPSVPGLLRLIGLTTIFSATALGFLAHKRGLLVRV

Homo sapiens = organism: Homo sapiens; assay: Selectivity index, ratio of IC50 for human recombinant MAO-A to IC50 for human recombinant MAO-B
[3] = molecular target: T2, Amine oxidase [flavin-containing] B; assay: Inhibition of human recombinant MAO-B expressed in BTI-TN-5B1-4 insect cells at 100 uM using p-tyramine substrate by Amplex Red MAO assay; details: bti-tn-5b1-4, 100 µM; procedure, shortened: as §1

Structure (SMILES) | inhibition (INH) [1] | IC50 [2] | Ratio IC50 (Homo sapiens) | inhibition (INH) [3] | IC50 ([2]; bti-tn-5b1-4)
COc1ccc(C2OC(c3ccccc3)=NN2C(C)=O)cc1 (stereo not given) | Not Active | 5.16 µM | > 19 | – | –
CC(=O)N1N=C(c2ccccc2)O[C@H]1c1ccc(C)cc1 | Not Active | – | – | Not Active | –
CC(=O)N1N=C(c2ccc(C)cc2)OC1c1ccccc1 (stereo not given) | Not Active | – | – | Not Active | –
CC(=O)N1N=C(c2ccc(Cl)cc2)OC1c1ccc(Cl)cc1 (racemic) [listing 1 of 2 here] | – | – | > 867 | – | –
CC(=O)N1N=C(c2ccncc2)OC1c1ccc(N(C)C)cc1 (stereo not given) | Not Active | 46.8 µM | > 2.14 | – | –
CC(=O)N1N=C(c2ccc(Br)cc2)O[C@@H]1c1ccc(Cl)cc1 | Not Active | 0.0825 µM | > 1210 | – | –
CC(=O)N1N=C(c2ccccc2)O[C@@H]1c1ccc(C)cc1 | Not Active | 8.46 µM | > 12 | – | –
CC(=O)N1N=C(c2ccc(Cl)cc2)OC1c1ccc(Cl)cc1 (racemic) [listing 2 of 2 here] | – | – | – | – | 0.115 µM
CC(=O)N1N=C(c2ccc(C)cc2)OC1c1ccc(N(C)C)cc1 (stereo not given) | Not Active | – | – | Not Active | –
CC(=O)N1N=C(c2ccc(Br)cc2)OC1c1ccc(Cl)cc1 (racemic) [listing 1 of 2 here] | – | – | – | – | 0.221 µM
CC(=O)N1N=C(c2ccncc2)OC1c1ccc(Cl)cc1 (stereo not given) | Not Active | – | – | Not Active | –
CC(=O)N1N=C(c2ccccc2)OC1c1ccc(C)cc1 (racemic) [listing 1 of 2 here] | – | – | – | – | 19.4 µM
CC(=O)N1N=C(c2ccncc2)OC1c1ccc(C)cc1 (stereo not given) | Not Active | – | – | Not Active | –
CC(=O)N1N=C(c2ccc(Cl)cc2)OC1c1ccc(Cl)cc1 (stereo in doubt; 4p) [listing 1 of 2 here] | Not Active | 0.115 µM | – | – | –
COc1ccc(C2=NN(C(C)=O)C(c3ccc(Cl)cc3)O2)cc1 (stereo not given) | Not Active | – | – | Not Active | –
COc1ccc(C2OC(c3ccc(C)cc3)=NN2C(C)=O)cc1 (stereo not given) | Not Active | 74.7 µM | > 1.34 | – | –
COc1ccc(C2OC(c3ccncc3)=NN2C(C)=O)cc1OC (stereo not given) | Not Active | – | – | Not Active | –
CC(=O)N1N=C(c2ccc(Br)cc2)O[C@H]1c1ccc(Cl)cc1 | Not Active | – | – | Not Active | –
CC(=O)N1N=C(c2ccc(Cl)cc2)OC1c1ccc(Cl)cc1 (stereo in doubt; 4p) [listing 2 of 2 here] | – | – | > 867 | – | –
COc1ccc(C2OC(c3ccc(C)cc3)=NN2C(C)=O)cc1OC (stereo not given) | Not Active | – | – | Not Active | –

Structure (SMILES) | inhibition (INH) [1] | IC50 [2] | Ratio IC50 (Homo sapiens) | inhibition (INH) [3] | IC50 ([2]; bti-tn-5b1-4)
CC(=O)N1N=C(c2ccccc2)OC1c1ccccc1 (stereo not given) | Not Active | – | – | Not Active | –
CC(=O)N1N=C(c2ccc(Br)cc2)OC1c1ccc(Cl)cc1 (stereo in doubt; 4s) [listing 1 of 2 here] | – | – | > 453 | – | –
CC(=O)N1N=C(c2ccc(Br)cc2)OC1c1ccc(Cl)cc1 (racemic) [listing 2 of 2 here] | – | – | > 453 | – | –
CC(=O)N1N=C(c2ccc(Cl)cc2)O[C@H]1c1ccc(Cl)cc1 | Not Active | – | – | Not Active | –
CC(=O)N1N=C(c2ccccc2)OC1c1ccc(N(C)C)cc1 (stereo not given) | Not Active | – | – | Not Active | –
CC(=O)N1N=C(c2ccc(C)cc2)OC1c1ccc(C)cc1 (stereo not given) | Not Active | 66.6 µM | > 1.5 | – | –
CC(=O)N1N=C(c2ccc(C)cc2)OC1c1ccc(Cl)cc1Cl (stereo not given) | Not Active | – | – | Not Active | –
CC(=O)N1N=C(c2ccncc2)OC1c1ccc(Cl)cc1Cl (stereo not given) | Not Active | – | – | Not Active | –
CC(=O)N1N=C(c2ccccc2)OC1c1ccc(C)cc1 (stereo in doubt; 4y) [listing 1 of 2 here] | Not Active | 19.4 µM | – | – | –
CC(=O)N1N=C(c2ccc(Br)cc2)OC1c1ccc(Cl)cc1 (stereo in doubt; 4s) [listing 2 of 2 here] | Not Active | 0.221 µM | – | – | –
CC(=O)N1N=C(c2ccc([N+](=O)[O-])cc2)OC1c1ccc(Cl)cc1 (stereo not given) | Not Active | 0.122 µM | > 822 | – | –
CC(=O)N1N=C(c2ccccc2)OC1c1ccc(C)cc1 (racemic) [listing 2 of 2 here] | – | – | > 5.2 | – | –
COc1ccc(C2OC(c3ccncc3)=NN2C(C)=O)cc1 (stereo not given) | Not Active | – | – | Not Active | –
CC(=O)N1N=C(c2ccccc2)OC1c1ccc(Cl)cc1 (stereo not given) | Not Active | – | – | Not Active | –
CC(=O)N1N=C(c2ccncc2)OC1c1ccccc1 (stereo not given) | Not Active | – | – | Not Active | –
CC(=O)N1N=C(c2ccccc2)OC1c1ccc([N+](=O)[O-])cc1 (stereo not given) | Not Active | – | – | Not Active | –
CC(=O)N1N=C(c2ccc(C)cc2)OC1c1ccc(Cl)cc1 (stereo not given) | Not Active | – | – | Not Active | –
CC(=O)N1N=C(c2ccccc2)OC1c1ccc(F)cc1 (stereo not given) | Not Active | 9.53 µM | > 10 | – | –
CC(=O)N1N=C(c2ccc(Cl)cc2)O[C@@H]1c1ccc(Cl)cc1 | Not Active | 0.101 µM | > 994 | – | –
CC(=O)N1N=C(c2ccccc2)OC1c1ccc(C)cc1 (stereo in doubt; 4y) [listing 2 of 2 here] | – | – | > 5.2 | – | –
